This is an account of results in ChEMBL document CHEMBL1124468, “N-(fluoroethyl)(imidazolylphenyl)formamidines. The issue of the active species of mifentidine” (J Med Chem, 1989).

Data set [1] can be described thus: Dissociation constant for formamidine ring. Format: physicochemical. In short, it runs like this: (§1)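 Macroscopic ionization constants (pKa) by potentiometric titration of compound dissolved in previously boiled distilled water with 2 mL methanol; titrated with 0.1 N KOH in 0.1-equivalent additions, pH read at equilibrium after each addition.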
Data set [2] can be described thus: Dissociation constant for imidazole ring; ND means not determined because of product insolubility. Format: physicochemical. In short, it runs like this: as §1
The nature of data set [3]: Dissociation constant for imidazole ring. Format: physicochemical. The gist of the method:
as §1

For data set [4], the target named is Histamine H2 receptor (Cavia porcellus) (UniProt P47747). Kind of data set: Antagonist activity against histamine H2 receptor was evaluated in guinea pig atria; value ranges from (3.6-16.1)x10E-9. Format: functional. In short, it runs like this: (§2)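 Spontaneously beating atria from male Dunkin-Hartley guinea pigs (400–500 g) in oxygenated (O2/CO2 95:5) McEwen's solution, pH 6.5, 32 °C; rate recorded by instantaneous rate meter. Cumulative histamine up to maximal chronotropic response; antagonist equilibrated 60 min. K_B = [B]/(DR − 1), DR being histamine dose ratios at half-maximal response with and without several antagonist concentrations; multiple-regression evaluation.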
Chain of Histamine H2 receptor (Cavia porcellus) (P47747 whole entry): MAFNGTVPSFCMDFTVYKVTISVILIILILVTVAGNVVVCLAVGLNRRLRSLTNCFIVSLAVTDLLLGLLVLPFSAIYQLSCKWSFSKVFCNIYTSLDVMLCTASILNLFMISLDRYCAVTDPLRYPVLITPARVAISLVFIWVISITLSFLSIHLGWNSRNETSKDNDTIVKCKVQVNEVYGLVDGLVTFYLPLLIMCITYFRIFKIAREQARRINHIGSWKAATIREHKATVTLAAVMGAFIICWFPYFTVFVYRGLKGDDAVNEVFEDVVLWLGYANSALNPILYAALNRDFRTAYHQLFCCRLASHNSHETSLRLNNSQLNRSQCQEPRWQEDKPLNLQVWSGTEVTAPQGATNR

The nature of data set [5]: Percent of monocationic species at a pH of 6.5 was determined. In short, it runs like this: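 Monocationic percentage at pH 6.5 computed with the Henderson-Hasselbach equation from pKa values measured by potentiometric titration with 0.1 N KOH in water containing a little methanol.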
Data set [6] addresses Histamine H2 receptor (Cavia porcellus) (UniProt P47747). Kind of data set: Antagonist activity against histamine H2 receptor was evaluated in guinea pig atria; value ranges from (40.2-93.3) x10E-9. Format: functional. The gist of the method: as §2
For data set [7] the target is unchanged. Briefly: Antagonist activity against histamine H2 receptor was evaluated in guinea pig atria; value ranges from (3.8-119)x10E-9. Format: functional. In short, it runs like this: as §2

What is called pKa is the pH at which an ionisable group is half protonated. Low values mean a group that gives up its proton readily, high ones a group that holds its proton tightly. What is called Kb is the affinity of an antagonist, worked out from how it opposes an agonist.

As for `N#C/N=C/Nc1ccc(-c2c[nH]cn2)cc1`, the pKa in data set [1] is < 1; in data set [2] it was “Insoluble”.

In the case of `FC(F)(F)C/N=C/Nc1ccc(-c2c[nH]cn2)cc1`, the values for the pKa in data set [1] and in data set [3] were 6.14 and 4.45, respectively. In data set [4], the Kb came to 7.6 nM. The Monocation species in data set [5] was determined as 29.5%.

In the case of `FCC/N=C/Nc1ccc(-c2c[nH]cn2)cc1`, the pKa in data set [1] was found to be 8.12; in data set [3], 5.55. Further, the Monocation species in data set [5] is recorded as 87.56%. In data set [6], this molecule came in with a Kb of 61 nM.

`FC(F)C/N=C/Nc1ccc(-c2c[nH]cn2)cc1`: the results for the pKa in data set [1] and in data set [3] were 6.6 and 4.54, respectively. Further, the Kb in data set [7] was 21 nM. The molecule further had a Monocation species in data set [5] of 54.64%.

Take `CC/N=C/Nc1ccc(-c2c[nH]cn2)cc1`: the pKa in data set [1] came out at 8.65; in data set [3], 5.57. In data set [5], this molecule had a Monocation species of 88.78%.
